Results taken from ChEMBL document CHEMBL3414422, “Synthesis of new steroidal inhibitors of P-glycoprotein-mediated multidrug resistance and biological evaluation on K562/R7 erythroleukemia cells” (J Med Chem, 2015).

Experiments:
K562/R7 = test: Inhibition of p-gp (unknown origin) in doxorubicin-resistant human K562/R7 cells assessed as increase in daunorubicin accumulation measured as fluorescence ratio at 10 uM incubated for 1 hr with 10 uM daunorubicin by flow cytometry relative to control; assay type: cell-based
Outline: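 Resistant K562/R7 cells ([…]) incubated 1 h at 37 °C in RPMI 1640 with daunorubicin 10 µM, with or without steroid at 10 µM; intracellular fluorescence read by flow cytometry. Accumulation index = daunorubicin fluorescence ratio with/without modulator. Cyclosporin A as positive control. Duplicates, at least three separate experiments.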

[1] = Intrinsic cytotoxicity against human K562 cells assessed as cell survival […] by MTT assay; assay type: cell-based; details: read-out: Survival

Compound | Ratio (K562/R7) | viability [1] [%]
CC(=O)[C@H]1CC[C@H]2[C@H]3[C@H]([C@H](O[C@H]4CCCCO4)C[C@]12C)[C@@]1(C)CCC(=O)C[C@@H]1C[C@H]3OC(=O)c1ccccc1 | 2.3 | –
COC(=O)CCC(C)[C@H]1CC[C@H]2[C@@H]3[C@H](OC(=O)c4ccccc4)C[C@@H]4CC(=O)CC[C@]4(C)[C@H]3C[C@H](O[C@H]3CCCCO3)[C@]12C (stereo not given in full) | 2.7 | 53.5
COC(=O)CCC(C)[C@H]1CC[C@H]2[C@@H]3[C@H](O)C[C@@H]4CC(=O)CC[C@]4(C)[C@H]3C[C@H](O)[C@]12C (stereo not given in full) | 1.5 | –
COC(=O)CCC(C)[C@H]1CC[C@H]2[C@@H]3[C@H](O[C@@H]4CCCCO4)C[C@@H]4CC(=O)CC[C@]4(C)[C@H]3C[C@H](OC(=O)c3ccccc3)[C@]12C (stereo not given in full) | 2.9 | 51.3
CC(=O)[C@H]1CC[C@H]2[C@H]3[C@H]([C@H](OC(=O)c4ccccc4)C[C@]12C)[C@@]1(C)CCC(=O)C[C@@H]1C[C@H]3OC(=O)c1ccccc1 | 2.5 | 71.1
CC(=O)[C@H]1CC[C@H]2[C@@H]3CC[C@@H]4CC(=O)CC[C@]4(C)[C@H]3[C@H](O)C[C@]12C | 1 | –
CC(=O)[C@@]1(O[C@@H]2CCCCO2)CC[C@H]2[C@@H]3CCC4=CC(=O)CC[C@]4(C)[C@H]3CC[C@@]21C | 2.4 | –
CC(=O)[C@H]1CC[C@H]2[C@@H]3CC[C@@H]4CC(=O)CC[C@]4(C)[C@H]3CC[C@]12C | 1.2 | –
CC(=O)[C@H]1CC[C@H]2[C@@H]3[C@H](OC(=O)c4ccccc4)C[C@@H]4CC(=O)CC[C@]4(C)[C@H]3CC[C@]12C | 2.2 | –
CC(=O)[C@H]1CC[C@H]2[C@@H]3CCC4=CC(=O)CC[C@]4(C)[C@H]3[C@H](O[C@H]3CCCCO3)C[C@]12C | 2.4 | –
COC(=O)CCC(C)[C@H]1CC[C@H]2[C@@H]3[C@H](O[C@H]4CCCCO4)C[C@@H]4CC(=O)CC[C@]4(C)[C@H]3C[C@H](OC(=O)c3ccccc3)[C@]12C (stereo not given in full) | 3.3 | 44.6
COCCCC(C)[C@H]1CC[C@H]2[C@@H]3[C@H](OC(=O)c4ccccc4)C[C@@H]4CC(=O)CC[C@]4(C)[C@H]3C[C@H](O[C@H]3CCCCO3)[C@]12C (stereo not given in full) | 2.2 | 75.8
COCO[C@H]1C[C@H]2[C@@H]([C@H](O)C[C@@H]3CC(=O)CC[C@@]32C)[C@@H]2CC[C@H](C(C)CCC(=O)OC)[C@@]12C (stereo not given in full) | 2.1 | 84.7
CC(=O)[C@@]1(O[C@H]2CCCCO2)CC[C@H]2[C@@H]3CCC4=CC(=O)CC[C@]4(C)[C@H]3CC[C@@]21C | 2.8 | –
CC(=O)[C@@]1(O[C@H]2CCCCO2)CC[C@H]2[C@@H]3CC[C@@H]4CC(=O)CC[C@]4(C)[C@H]3CC[C@@]21C | 2.4 | –
CC(=O)[C@H]1CC[C@H]2[C@H]3[C@H]([C@H](O)C[C@]12C)[C@@]1(C)CCC(=O)C[C@H]1C[C@H]3OC(=O)c1ccccc1 | 1.4 | 92.9
COCCCC(C)[C@H]1CC[C@H]2[C@@H]3[C@H](OC(=O)c4ccccc4)C[C@@H]4CC(=O)CC[C@]4(C)[C@H]3C[C@H](OC(=O)c3ccccc3)[C@]12C (stereo not given in full) | 1.7 | 50.7
COCO[C@@H]1C[C@@H]2CC(=O)CC[C@]2(C)[C@H]2C[C@H](OC(=O)c3ccccc3)[C@]3(C)[C@@H](C(C)CCC(=O)OC)CC[C@H]3[C@H]12 (stereo not given in full) | 3.8 | 43.5
CC(=O)[C@@]1(O[C@@H]2CCCCO2)CC[C@H]2[C@@H]3CC[C@@H]4CC(=O)CC[C@]4(C)[C@H]3CC[C@@]21C | 2.3 | –

Compound | Ratio (K562/R7) | viability [1] [%]
COCCCC(C)[C@H]1CC[C@H]2[C@@H]3[C@H](O[C@H]4CCCCO4)C[C@@H]4CC(=O)CC[C@]4(C)[C@H]3C[C@H](OC(=O)c3ccccc3)[C@]12C (stereo not given in full) | 3.1 | 56.3
CC(=O)[C@H]1CC[C@H]2[C@H]3[C@H]([C@H](O[C@@H]4CCCCO4)C[C@]12C)[C@@]1(C)CCC(=O)C[C@@H]1C[C@H]3OC(=O)c1ccccc1 | 2.4 | 77.8
COC(=O)CCC(C)[C@H]1CC[C@H]2[C@@H]3[C@H](OC(=O)c4ccccc4)C[C@@H]4CC(=O)CC[C@]4(C)[C@H]3C[C@H](OC(=O)c3ccccc3)[C@]12C (stereo not given in full) | 1.5 | 57.3
CC(=O)[C@H]1CC[C@H]2[C@@H]3CC[C@@H]4CC(=O)CC[C@]4(C)[C@H]3[C@H](O[C@@H]3CCCCO3)C[C@]12C | 2.5 | –
COCO[C@H]1C[C@H]2[C@@H]([C@H](OC(=O)c3ccccc3)C[C@@H]3CC(=O)CC[C@@]32C)[C@@H]2CC[C@H](C(C)CCC(=O)OC)[C@@]12C (stereo not given in full) | 2.9 | 49.7
CC(=O)[C@H]1CC[C@H]2[C@H]3[C@H]([C@H](O)C[C@]12C)[C@@]1(C)CCC(=O)C[C@H]1C[C@H]3O | 1.1 | –
CC(=O)[C@@]1(O)CC[C@H]2[C@@H]3CC[C@@H]4CC(=O)CC[C@]4(C)[C@H]3CC[C@@]21C | 1.1 | –
CC#C[C@]1(O)CC[C@H]2[C@@H]3CCC4=CC(=O)CCC4=C3[C@@H](c3ccc(N(C)C)cc3)C[C@@]21C [MIFEPRISTONE] | 2.4 | 95.6
CC(=O)[C@@]1(O)CC[C@H]2[C@@H]3CC[C@@H]4CC(=O)CC[C@]4(C)[C@H]3[C@H](O)C[C@@]21C | 1 | –
COC(=O)CCC(C)[C@H]1CC[C@H]2[C@@H]3[C@H](OC4CCCCO4)C[C@@H]4CC(=O)CC[C@]4(C)[C@H]3C[C@H](OC3CCCCO3)[C@]12C (mixture of isomers) | 3.5 | 63.2
COC(=O)CCC(C)[C@H]1CC[C@H]2[C@@H]3[C@H](OC(=O)c4ccccc4)C[C@@H]4CC(=O)CC[C@]4(C)[C@H]3C[C@H](O[C@@H]3CCCCO3)[C@]12C (stereo not given in full) | 2.1 | 56.4
CC(=O)[C@H]1CC[C@H]2[C@H]3[C@H]([C@H](O[C@H]4CCCCO4)C[C@]12C)[C@@]1(C)CCC(=O)C[C@H]1C[C@H]3OC(=O)c1ccccc1 | 2.3 | 100
CC(=O)[C@H]1CC[C@H]2[C@@H]3CC[C@H]4CC(=O)CC[C@]4(C)[C@H]3CC[C@]12C | 1 | –
CC(=O)[C@H]1CC[C@H]2[C@@H]3CC[C@@H]4CC(=O)CC[C@]4(C)[C@H]3[C@H](O[C@H]3CCCCO3)C[C@]12C | 2.5 | –
CC(=O)[C@@]1(O)CC[C@H]2[C@@H]3CCC4=CC(=O)CC[C@]4(C)[C@H]3CC[C@@]21C | 1 | –
CC(=O)[C@H]1CC[C@H]2[C@@H]3CCC4=CC(=O)CC[C@]4(C)[C@H]3[C@H](O)C[C@]12C | 1 | –
CC(=O)[C@H]1CC[C@H]2[C@@H]3[C@H](OC4CCCCO4)C[C@@H]4CC(=O)CC[C@]4(C)[C@H]3CC[C@]12C (mixture of isomers) | 2.4 | –
COc1ccc(CCN(C)CCCC(C#N)(c2ccc(OC)c(OC)c2)C(C)C)cc1OC (stereo not given) | – | 93.3
C[C@]12CC[C@H]3[C@@H](CCC4=CC(=O)CC[C@@]43C)[C@@H]1CC[C@@H]2C(=O)COC1CCCCO1 (mixture of isomers) | 1.6 | –
